Screening results: PubChem BioAssay, several laboratories
A selection: hits, their analogues and other compounds. The true share with any hit is near 2%.
FLuc stim CS – firefly luciferase counter-screen for stimulation assays; P08659; ATPlite luciferase biochemical, luminescence, 10 min; 0 = ATP-free wells, 1 = DMSO control; 200,000 tested, under 10 active; activation factor at 10 µM;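 active = luciferase activation factor, scaled between plate controls, of at least 2 with compound at 10 µM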
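Assay system: Luciferase/luciferin detection reagent, cell-free biochemical luciferase assay / Also added: ATP substrate / Schedule: 10 min at ambient temperature / Measured by: luminescence measurement of luciferase light output / Benchmarks: low control with PBS replacing ATP, high control enzyme plus ATP without compound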
HSP90 inh – blocks HSP90-mediated luciferase refolding in reticulocyte lysate; AID 1789; 290,000 compounds, 0.91% hits; Rabbit reticulocyte lysate, luciferase refolding luminescence, 3 h; inhibition, % at 5.6 µM;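 active = inhibition above the screen-wide mean plus 3 SD, computed separately per campaign, cut at about 16% in these data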;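 note: 0% = DMSO wells and 100% = 60 µM geldanamycin wells; inhibitors lower the luminescence because luciferase stays unfolded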
TRAIL sens C8 – caspase-8 TRAIL sensitization. NB7+C8 cells + TRAIL, ATPlite viability luminescence. inhibition (viability loss, TRAIL sensitization), % at 10 µM. 360,000 compounds, 1% hits;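 active = compounds causing at least 50% loss of cell viability in the single-dose screen, relative to plate controls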
PPC-1+TRAIL kill – PPC-1 cancer cell killing with TRAIL present; PPC-1 cells + TRAIL, ATPLite viability luminescence; cell killing (% activity), % at 4 µM or 5 µM; 220,000 compounds, 0.41% hits; AID 1443;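 active = cell killing above 50% in the first pass at 4 µM, then a duplicate retest at 5 µM averaging 50% or more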;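 note: plate controls were cells with TRAIL plus DMSO for no effect and medium-only wells lacking cells for full effect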
FLuc inhib CS – Photinus pyralis luciferase inhibition counter-screen; ATPLite firefly luciferase biochemical luminescence, 10 min; inhibition, % at 10 µM; 200,000 compounds, 1.5% hits; AID 1006;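 active = inhibition above about 50% when tested at 10 µM, limit read from the data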
* marks the source's active call; other numbers are inactive results; x = no result shown.

SMILES	FLuc stim CS	HSP90 inh	TRAIL sens C8	PPC-1+TRAIL kill	FLuc inhib CS
COc1ccc(/C=N/N2C(=O)c3ccccc3C2=O)cc1	0.3	2	-8	1	74*
CCCc1cc(=O)[nH]c(SCC(=O)NC2(C#N)CCCCC2)n1	x	x	-5	x	x
O=S(=O)(c1ccccc1)c1nnn2c1nc(NC1CCN(Cc3ccccc3)CC1)c1ccccc12	x	1	76*	x	x
COc1ncccc1-c1nnn(-c2ccc(C)cc2)n1	0.3	-1	38	24	66*
C(=N\Nc1ccccn1)/c1ccc(N2CCOCC2)cc1	0.3	4	18	10	74*
CC(=O)Nc1cc(-c2ccccc2CN(C)C)cn2c(-c3ccc(F)c(Cl)c3)cnc12	x	x	1	x	x
O=C(c1cnn2c(C(F)(F)F)cc(-c3cccs3)nc12)N1CCOCC1	1	1	-2	20	-2
C=C1CC(Cn2cc(Br)c(=O)[nH]c2=O)(c2ccc(-c3ccccc3)cc2)OC1=O (stereo not drawn)	x	x	94*	x	x
CN1CC(=O)N2C(c3ccc(Cl)cc3)c3[nH]c4ccccc4c3C[C@H]2C1=O (stereo partly drawn)	x	-1	55*	x	x
CC(=O)Nc1c2c(nn1-c1ccc(Cl)cc1)CSC2	x	-1	-2	x	x
CCc1nc(N)nc(N)c1-c1ccc(Cl)c([N+](=O)[O-])c1	x	x	80*	x	x
Cc1cc2c(=Cc3ccc(N(C)C)cc3)c3ccccc3n2[n+]1C	x	x	31	x	x
O=C(Nc1ccc(OCc2ccccc2)cc1)Nc1nnc([C@@H]2C[C@H](O)[C@@H](CO)O2)s1	x	x	9	x	x
CCOc1ccccc1CNC(=O)C1CCN(c2nnc(C)c3c(C)n(-c4ccc(C)cc4)nc23)CC1	x	10	71*	x	x
COC(=O)c1ccc(NC(=O)c2ccc(NS(=O)(=O)c3cccc4cccnc34)cc2)cc1	x	17*	-3	x	x
CC(c1ccccc1)N1C(=O)c2cccnc2C1=O (stereo not drawn)	x	-5	0	x	x
COCCCn1c(SCC(=O)NC2CCCCC2)nc2ccccc2c1=O	x	-1	2	x	x
C/C(=N/OC(=O)c1c(F)cccc1F)c1nccs1	0.2	2	-7	7	81*
Cc1ccc(/C=C/c2nnc(-c3cccs3)o2)cc1	0.5	8	21	16	51*
Cc1ccc(C(=O)N/N=C/c2ccc3c(c2)OCO3)o1	0.3	-3	36	15	69*
CCOC(=O)c1cccc(N2C(N)=NC(N)=NC2(C)C)c1	1	1	67*	15	-4
Cc1ccc(N/N=C(\C#N)C(=N)N2CCCCCC2)cc1	0.5	5	31	42	51*
Cc1ccc(-c2nc(NC(=O)c3nn(C)cc3[N+](=O)[O-])sc2C)cc1	1.1	5	93*	34	-6
CCOC(=O)c1ccc([N+](=O)[O-])c(CS(=O)(=O)c2ccc(Cl)cc2)c1	x	1	9	x	x
Cn1c(=O)c2c(n(C)c1=O)n(C)c(=O)n2C	x	x	-1	x	x
SMILES	FLuc stim CS	HSP90 inh	TRAIL sens C8	PPC-1+TRAIL kill	FLuc inhib CS
CCOc1ccc(CCNC(=O)COc2cc(=O)n(C)c3ccccc23)cc1OCC	1	1	-5	1	3
CS(=O)(=O)c1ccccc1-c1nnc(NC(=O)c2ccc3ncsc3c2)o1	x	x	18	x	x
O/N=C1\CC/C(=N\O)c2nn(-c3ccccc3Cl)nc21	1.1	2	-6	12	-8
Cc1ccc(F)cc1NC(=O)C1CC(=O)N(Cc2ccccc2)C1 (stereo not drawn)	x	x	-17	x	x
Cc1ccc(/C=C/C(=O)NC2=NCCS2)cc1	0.1	9	76*	50	86*
COc1ccc2nc(NC(=O)c3cnccn3)sc2c1	0.4	5	53*	30	63*
N#C/C(=C\c1ccc(OCc2ccc(C(=O)O)cc2)cc1)C(=O)N1CCOCC1	1	73*	22	6	-1
COc1ccccc1N1CCN(C2=Nc3cccc4cccc2c34)CC1	0.2	3	67*	47	78*
Cc1cc(-c2nc3ccccc3s2)ccc1N	x	x	72*	x	x
COc1ccc(F)cc1-c1cc(NC=O)c2ncc(-c3cccc(C(F)(F)F)c3)n2c1	x	x	0	x	x
COCc1c(C(=O)N2CCc3ccccc32)oc2ccccc12	x	-1	-12	x	x
Clc1cccc(CSc2nc3ccncc3[nH]2)c1	0.2	-2	41	28	75*
CCN(CC)c1ccc(/C=C2/C(=O)c3ccc(C(=O)O)cc3C2=O)cc1	0.1	4	17	8	92*
COC(=O)C1=C(C)N(Cc2ccccc2)C(=NCc2cccc(C(F)(F)F)c2)N[C@H]1c1cccc(F)c1	x	7	48	x	x
